pIC50: −log10 of the molar value.
Tests used:
[1] = system: Gli1-mediated transcription (human full-length Gli1); experiment: Gli-Luc reporter assay in C3H10T1/2 cells transfected with Gli1; format: cell-based; conditions: for inhibition of Gli1-mediated transcription (Gli-Luc), relative potency in words: Gli1-transfected C3H10T1/2 cells, 10 µM or 20 µM, 24 h
medulloblastoma [2] = conditions: mouse model in which Ptch1 is inactivated; cited from earlier work
medulloblastoma [3] = conditions: mouse model in which SuFu is inactivated; cited from earlier work
bone development = conditions: young mice; cited from earlier work
[4] = system: endogenous Gli in Rh30 cells; experiment: Gli-mediated transcription reporter assay in Rh30 cells; format: cell-based
How it was run: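 Rh30 cells seeded at 3×10^5 per dish in RPMI-1640 with 10% FBS (37 °C, 5% CO2); after 24 h (~70% confluence) transfected with GliLuc-BS (500 ng/mL) and pRL-CMV (2.5 ng/mL) using Fugene6. Replated into 96-well plates 6 h post-transfection; 18 h later exposed to test compound or DMSO for 24 h. Lysed cells read by dual luciferase as firefly/Renilla ratio.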

[5] = system: Histone deacetylase (HDAC); experiment: HDAC inhibition; format: biochemical; conditions: up to 40 µM; data not shown
[6] = Microsomal stability assay; format: in vitro ADME; conditions: CD-1 female mouse liver microsomes, 37°C
[7] = system: Hh signal-mediated alkaline phosphatase; experiment: Hh signal-mediated alkaline phosphatase induction in C3H10T1/2 cells; format: cell-based, mouse; conditions: osteoblastic differentiation marker
[8] = system: Gli1-target genes in Rh30 cells; experiment: Real-time RT-PCR of Gli1-target genes in Rh30 cells; format: cell-based; conditions: 24 h after addition

## CN(C)c1ccccc1CN1CCCN(Cc2ccccc2N(C)C)C1c1ccncc1 [GANT61, reference compound]
[1]; Homo sapiens, C3H 10T1/2, 24 h, read-out: IC50, Gli-Luc signal in Gli1-transfected C3H10T1/2 cells
  pIC50: ~4.70

## COc1cc(OC)cc(C(=O)Nc2ccc(Cl)c(-c3nc4ccc(N(C)C)cc4[nH]3)c2)c1 [HhAntag]
Medulloblastoma [2]
  effect on medulloblastoma: eliminate medulloblastoma
Medulloblastoma [3]
  efficacy: not to be effective
Bone development
  effect on bone development: permanent defects in bone development
[4]; concentration as high as 40 µM
  Gli-Luc inhibition in Rh30 cells, in words: almost no Gli-Luc inhibition

## CC(C(=O)NCCc1ccc(O)cc1)c1cccc(C(=O)c2ccccc2)c1 (stereo not shown) [compound 5]
[5]
  HDAC inhibition: do not inhibit
[6]
  time to complete consumption in mouse liver microsomes: less than 1 h

## CCCN(CCc1ccc(O)cc1)C(=O)C(C)c1cccc(C(=O)c2ccccc2)c1 (stereo not shown) [compound 6]
[5]
  HDAC inhibition: do not inhibit
[6]
  time to complete consumption in mouse liver microsomes: less than 1 h

## CC(C(=O)NCCc1ccc2[nH]ccc2c1)c1cccc(C(=O)c2ccccc2)c1 (stereo not shown) [compound 20, N-(2-(1H-Indol-5-yl)ethyl)-2-(3-benzoylphenyl)propanamide]
[1]
  inhibition of Gli1-mediated transcription (Gli-Luc), relative potency in words: much weaker activity than 5

## CC(C(=O)NCc1ccc2[nH]ccc2c1)c1cccc(C(=O)c2ccccc2)c1 (stereo not shown) [compound 21, N-((1H-Indol-5-yl)methyl)-2-(3-benzoylphenyl)propanamide]
[1]
  inhibition of Gli1-mediated transcription (Gli-Luc), relative potency in words: higher activity than 20

## CC(C(=O)Nc1ccc2[nH]ccc2c1)c1cccc(C(=O)c2ccccc2)c1 (stereo not shown) [compound 22, 2-(3-Benzoylphenyl)-N-(1H-indol-5-yl)propanamide]
[1]
  inhibition of Gli1-mediated transcription (Gli-Luc), relative potency in words: higher activity than 20

## CC(C(=O)Nc1ccc2cc[nH]c2c1)c1cccc(C(=O)c2ccccc2)c1 (stereo not shown) [compound 23, 2-(3-Benzoylphenyl)-N-(1H-indol-6-yl)propanamide]
[1]
  inhibition of Gli1-mediated transcription (Gli-Luc), relative potency in words: best among the tested analogs
[6]
  stability in mouse liver microsomes, in words: much more stable than 5 and 6
[4]; 10 µM or 20 µM, 24 h
  Gli-Luc inhibition in Rh30 cells, in words: inhibition with similar or slightly weaker potency
[7]
  inhibitory effect in inducing Hh signal-mediated alkaline phosphatase: much smaller than that of HhAntag

## CC(CNC(=O)Cc1ccc2[nH]ccc2c1)c1cccc(C(=O)c2ccccc2)c1 (stereo not shown) [compound 25, N-(2-(3-Benzoylphenyl)propyl)-2-(1H-indol-5-yl)acetamide]
[1]
  inhibition of Gli1-mediated transcription (Gli-Luc), relative potency in words: only weak activity

## CC(CNC(=O)c1cc2ccccc2[nH]1)c1cccc(C(=O)c2ccccc2)c1 (stereo not shown) [compound 28, N-(2-(3-Benzoylphenyl)propyl)-1H-indole-2-carboxamide]
[1]
  inhibition of Gli1-mediated transcription (Gli-Luc), relative potency in words: equipotent inhibitors

## CC(CNC(=O)c1c[nH]c2ccccc12)c1cccc(C(=O)c2ccccc2)c1 (stereo not shown) [compound 29, N-(2-(3-Benzoylphenyl)propyl)-1H-indole-3-carboxamide]
[1]
  inhibition of Gli1-mediated transcription (Gli-Luc), relative potency in words: equipotent inhibitors

## CC(CNC(=O)c1cccc2[nH]ccc12)c1cccc(C(=O)c2ccccc2)c1 (stereo not shown) [compound 30, N-(2-(3-Benzoylphenyl)propyl)-1H-indole-4-carboxamide]
[1]
  inhibition of Gli1-mediated transcription (Gli-Luc), relative potency in words: decreased the potency

## CC(CNC(=O)c1cccc2cc[nH]c12)c1cccc(C(=O)c2ccccc2)c1 (stereo not shown) [compound 31, N-(2-(3-Benzoylphenyl)propyl)-1H-indole-7-carboxamide]
[1]
  inhibition of Gli1-mediated transcription (Gli-Luc), relative potency in words: decreased the potency

## CC(C(=O)N(C)c1ccc2cc[nH]c2c1)c1cccc(C(=O)c2ccccc2)c1 (stereo not shown) [compound 32, 2-(3-Benzoylphenyl)-N-(1H-indol-6-yl)-N-methylpropanamide]
[1]
  inhibition of Gli1-mediated transcription (Gli-Luc), relative potency in words: Little improvement

## CCCN(C(=O)C(C)c1cccc(C(=O)c2ccccc2)c1)c1ccc2cc[nH]c2c1 (stereo not shown) [compound 33, 2-(3-Benzoylphenyl)-N-(1H-indol-6-yl)-N-propylpropanamide]
[8]
  expression of Gli1-target genes in Rh30 cells (RT-PCR): inhibits expression of Gli1-target genes
[5]
  HDAC inhibition: do not inhibit
[6]
  stability in mouse liver microsomes, in words: much more stable than 5 and 6
[4]; 10 µM or 20 µM, 24 h
  Gli-Luc inhibition in Rh30 cells, in words: inhibition with similar or slightly weaker potency
[7]
  inhibitory effect in inducing Hh signal-mediated alkaline phosphatase: much smaller than that of HhAntag

## CCCC(C)(C(=O)Nc1ccc2cc[nH]c2c1)c1cccc(C(=O)c2ccccc2)c1 (stereo not shown) [compound 40, 2-(3-Benzoylphenyl)-N-(1H-indol-6-yl)-2-methylpentanamide]
[1]
  inhibition of Gli1-mediated transcription (Gli-Luc), relative potency in words: did not increase potency

## CCCn1ccc2ccc(NC(=O)C(C)c3cccc(C(=O)c4ccccc4)c3)cc21 (stereo not shown) [compound 41, 2-(3-Benzoylphenyl)-N-(1-propyl-1H-indol-6-yl)propanamide]
[1]
  inhibition of Gli1-mediated transcription (Gli-Luc), relative potency in words: did not increase potency

## CCCN(C(=O)C(C)c1cccc(C(=O)c2ccccc2)c1)c1ccc2[nH]ccc2c1 (stereo not shown) [compound 42, 2-(3-Benzoylphenyl)-N-(1H-indol-5-yl)-N-propylpropanamide]
[5]
  HDAC inhibition: do not inhibit
[4]; 10 µM or 20 µM, 24 h
  Gli-Luc inhibition in Rh30 cells, in words: inhibition with similar or slightly weaker potency
[7]
  inhibitory effect in inducing Hh signal-mediated alkaline phosphatase: much smaller than that of HhAntag

## CCCN(C(=O)C(C)c1cccc(C(=O)c2ccccc2)c1)c1cccc2[nH]ccc12 (stereo not shown) [compound 43, 2-(3-Benzoylphenyl)-N-(1H-indol-4-yl)-N-propylpropanamide]
[1]
  inhibition of Gli1-mediated transcription (Gli-Luc), relative potency in words: equipotent to 33

## CCCN(Cc1ccc2[nH]ccc2c1)C(=O)C(C)c1cccc(C(=O)c2ccccc2)c1 (stereo not shown) [compound 44, N-((1H-Indol-5-yl)methyl)-2-(3-benzoylphenyl)-N-propylpropanamide]
[1]
  inhibition of Gli1-mediated transcription (Gli-Luc), relative potency in words: weaker potency than 42
